FXN GAA850 act: frataxin GAA850 promoter activation. HEK293 lucGAA850 FXN promoter luciferase reporter, 24 h; percent of 10 µM SAHA response. activation, % at 6 µM. 0.56% of 360,000 active. AID 540364;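 active = activation above the average of all compounds screened plus 3 SD, cutoff fixed separately per campaign, cut at about 7.5% in these data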;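 note: 0% = DMSO wells and 100% = 10 µM SAHA wells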
NR2E3 ag-1: agonists of human NR2E3 nuclear receptor | Q9Y5X4 | CHO-S Gal4-NCOR/VP16-NR2E3 two-hybrid, luciferase | inhibition of corepressor binding, % at 3.98 µM | 0.35% of 360,000 active | AID 602229;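 active = inhibition above the mean of all tested compounds plus 3 SD, cut at about 70% in these data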;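 note: 0% = DMSO with NR2E3 transfected cells and 100% = cells lacking NR2E3 construct; higher means lower luciferase signal from less NR2E3 corepressor binding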
NR2E3 ag-2: activates human photoreceptor nuclear receptor NR2E3 | GST-NR2E3/biotin-RetCOR TR-FRET, 1536-well | Q9Y5X4 | 0.12% of 320,000 active | inhibition of corepressor binding, % at 4.78 µM;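 active = percent inhibition above the cutoff of mean plus 3 SD of all tested compounds, set per screening campaign, cut at about 20% in these data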;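 note: 0% = DMSO wells and 100% = biotin wells as full block of FRET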
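System: GST-tagged NR2E3 plus biotinylated RetCOR corepressor; Buffer or medium: pH 7.5 Tris-based buffer; Probe or stimulus: RetCOR corepressor, biotinylated, 7 nM; Doses: compound at 4.8 µM, single dose; Schedule: 5 h incubation at 4 °C; Technique: time-resolved FRET; Evaluation: percent inhibition of TR-FRET ratio; Replication: one well per compound, singlicate testing.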
T cell modulator: T cell immune modulation candidate. 0.068% of 330,000 active. AID 2052. response (vesicle binding), % at 7 µM. 2C CD8+ T cell-vesicle binding, flow cytometry; stronger effect = lower value;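 active = response, share of CD8 T cells binding vesicles, and their 90th percentile fluorescence all below set limits, cut at about 80% in these data, passing the limit was not always enough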;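 note: values below 100% mean blocked vesicle binding to the CD8+ T cells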
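Read-out – percent CD8+ FL2 mean versus row control · System – murine 2C transgenic CD8+ T lymphocytes · Times – 1.5 h cell–vesicle binding at 37 °C, then 20 min icy labelling · Control set – naked vesicles low, QL9 vesicles with vehicle high · Detection – cytometric PE anti-B7-1 and Alexa647 anti-CD8 signals after 1% paraformaldehyde fixation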
Myeloid diff MLP: promotes myeloid progenitor differentiation; ER-HoxA9 myeloid progenitors, lysozyme-GFP differentiation, flow cytometry; calls only at 10 µM; 1% of 360,000 active;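 active = normalized GFP-positive differentiation at or above the plate's own cutoff, the solvent-only control mean plus 3 SD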;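 note: cells exposed to compound for four days before flow analysis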
NR2E3 ag confirm: confirmation of human NR2E3 nuclear receptor agonists | shares compounds with NR2E3 ag-2 | cell-free NR2E3 corepressor release, TR-FRET, 5 h | activation (reported as inhibition), % at 3.98 µM | 39% of 360 active | AID 2379; in the data active = activation above about 20%
PPARg-NCOR2 ag: releases PPARgamma from NCOR2 in NR2E3 counter-screen | shares compounds with NR2E3 ag-2 | TR-FRET PPARg-NCOR2 coregulator interaction, biochemical | inhibition, % at 3.98 µM | 45% of 360 active | AID 504787; in the data active = inhibition above about 20%;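 note: 0% = DMSO vehicle and 100% = wells without protein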
* = called active by the depositor. Shown are actives, neighbours in structure and some others; about 2% of the full set was active somewhere.

Results for OC(c1ccc(Cl)cc1)c1ncc(-c2ccccc2F)[nH]1 (stereo not given) ?
FXN GAA850 act: 2.4; NR2E3 ag-1: -42.1; Myeloid diff MLP: inactive

What do the screens show for `CCOc1ccccc1NC(=O)CSc1nc(N)c(C#N)cc1C#N`?
FXN GAA850 act: 3.4; NR2E3 ag-1: 0.0; NR2E3 ag-2: 43.1*; T cell modulator: 977.8; Myeloid diff MLP: inactive; NR2E3 ag confirm: 33.5*; PPARg-NCOR2 ag: 54.3*

What do the screens show for `CCCCOc1ccc(-c2c(C(=O)Nc3ccccc3)c(C)[nH]c(=S)c2C#N)cc1`?
FXN GAA850 act: 3.2; NR2E3 ag-1: -8.6; NR2E3 ag-2: 93.8*; T cell modulator: 320.5; Myeloid diff MLP: inactive; NR2E3 ag confirm: 84.2*; PPARg-NCOR2 ag: 71.3*

Results for O=C(COC(=O)c1cnccn1)c1ccc(OC(=O)c2ccccc2)cc1 ?
FXN GAA850 act: 1.2; NR2E3 ag-1: -3.2; NR2E3 ag-2: 0.0; T cell modulator: 184.6; Myeloid diff MLP: inactive

What do the screens show for `Cc1ccc(C(=O)C2=C(O)C(=O)N(Cc3ccco3)C2c2cccc(Br)c2)o1` (stereo not given)?
FXN GAA850 act: -0.3; NR2E3 ag-1: -32.3; NR2E3 ag-2: 31.3*; T cell modulator: inactive; Myeloid diff MLP: inactive; NR2E3 ag confirm: 16.5; PPARg-NCOR2 ag: 12.4

How did Cc1nn(CCCC(=O)Nc2cc(Oc3ccc(F)cc3)cc([N+](=O)[O-])c2)c(C)c1[N+](=O)[O-] do in these assays?
FXN GAA850 act: 1.1; NR2E3 ag-1: -18.5; NR2E3 ag-2: -1.2; T cell modulator: 604.0; Myeloid diff MLP: inactive

Results for S=C(c1ccc(-c2cccc(Cl)c2)o1)N1CCCCC1 ?
FXN GAA850 act: 7.5; NR2E3 ag-1: -148.6; NR2E3 ag-2: 30.2*; T cell modulator: 349.2; Myeloid diff MLP: inactive; NR2E3 ag confirm: 17.4; PPARg-NCOR2 ag: 10.7

How did CCOc1ccc(CCN2C(=O)C(=O)N([C@@H](CC(C)C)CN3CCC[C@H]3CN3C(=O)C(=O)NC[C@@H]3Cc3ccccc3)C[C@@H]2Cc2ccccc2)cc1 do in these assays?
NR2E3 ag-1: 19.9; Myeloid diff MLP: inactive

How did CCCCN1C(=O)NC2NC(=O)NC21 (stereo not given) do in these assays?
FXN GAA850 act: 0.5; NR2E3 ag-1: -26.8; NR2E3 ag-2: 36.6*; T cell modulator: 428.2; Myeloid diff MLP: inactive; NR2E3 ag confirm: 14.6; PPARg-NCOR2 ag: -9.5

Results for NC(N)=NC(=O)c1nc(Cl)c(N2CCCCCC2)nc1N ?
FXN GAA850 act: 2.9; NR2E3 ag-1: -48.2; NR2E3 ag-2: 3.5; T cell modulator: 143.2; Myeloid diff MLP: inactive

What do the screens show for `C=CCn1c(NS(=O)(=O)c2ccccc2)c(S(=O)(=O)c2ccc(C)cc2)c2nc3ccccc3nc21`?
FXN GAA850 act: -0.9; NR2E3 ag-1: 12.4; NR2E3 ag-2: 43.8*; T cell modulator: 436.8; Myeloid diff MLP: inactive; NR2E3 ag confirm: 10.1; PPARg-NCOR2 ag: 88.4*

What do the screens show for `S=c1[nH]c2ccccc2n2cccc12`?
FXN GAA850 act: -0.7; NR2E3 ag-1: -13.0; NR2E3 ag-2: 29.3*; T cell modulator: 108.3; Myeloid diff MLP: inactive; NR2E3 ag confirm: 7.8; PPARg-NCOR2 ag: 7.5

What do the screens show for `CC1Cc2cc(S(=O)(=O)N3CCN(c4ccc(Cl)cc4)CC3)ccc2N1C(=O)C1CC1` (stereo not given)?
FXN GAA850 act: -0.9; NR2E3 ag-1: 14.4; NR2E3 ag-2: 0.6; T cell modulator: 184.2; Myeloid diff MLP: inactive

Results for N#Cc1c(-c2ccco2)nc(SCc2ccc(F)cc2)[nH]c1=O ?
FXN GAA850 act: -3.9; NR2E3 ag-1: 26.9; NR2E3 ag-2: 40.1*; T cell modulator: 406.8; Myeloid diff MLP: inactive; NR2E3 ag confirm: 10.3; PPARg-NCOR2 ag: 58.9*

What do the screens show for `CC(C)C1Cc2ccccc2-c2[nH]c(=S)[nH]c(=O)c21` (stereo not given)?
FXN GAA850 act: -0.9; NR2E3 ag-1: 9.8; NR2E3 ag-2: 20.3*; T cell modulator: 161.8; Myeloid diff MLP: inactive; NR2E3 ag confirm: 21.0*; PPARg-NCOR2 ag: 26.2*
